Source: PubChem
PAFAH1B2 inh: PAFAH1B2 (human) inhibition; P68402; recombinant PAFAH1B2, FP-rhodamine activity probe, fluorescence polarization; inhibition, % at 3.39 µM; 1.2% of 340,000 active; AID 492953;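 active means inhibition above the mean of all tested compounds plus 3 SD, cut at about 24% in these data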;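 further: 0% = enzyme with DMSO and 100% = wells lacking PAFAH1B2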
Target sequence (P68402 whole entry, looked up): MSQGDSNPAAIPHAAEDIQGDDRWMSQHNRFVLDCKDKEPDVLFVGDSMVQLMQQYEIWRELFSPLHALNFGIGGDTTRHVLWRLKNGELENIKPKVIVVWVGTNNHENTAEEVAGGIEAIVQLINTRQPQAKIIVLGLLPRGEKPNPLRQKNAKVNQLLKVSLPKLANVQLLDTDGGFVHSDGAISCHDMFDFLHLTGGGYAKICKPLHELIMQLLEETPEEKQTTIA
PAFAH2 inh: PAFAH2 (human) inhibition. Q99487. recombinant PAFAH2, FP-rhodamine activity probe, fluorescence polarization. inhibition, % at 3.39 µM. 0.99% of 340,000 active. AID 492956;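 active means inhibition above the mean over all tested compounds plus 3 SD, cut at about 30% in these data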;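 further: inhibitors block probe labeling of enzyme so polarization drops; 0% = enzyme with DMSO and 100% = wells lacking PAFAH2 protein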
pPAFAH inh: inhibitors of human plasma PAF acetylhydrolase (pPAFAH) | recombinant pPAFAH, FP-rhodamine probe fluorescence polarization | inhibition, % at 3.39 µM | 1.5% of 330,000 active | AID 463082;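 active means inhibition above the mean inhibition across the screen plus 3 SD, cut at about 25% in these data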;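 further: inhibitors block binding of the rhodamine activity-based probe so polarization drops; 0% = enzyme with DMSO and 100% = wells lacking pPAFAH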
PAFAH1B3 FP inh: PAFAH1B3 (human) inhibition | inhibition, % at 3.39 µM | 0.28% of 340,000 active | AID 492972 | recombinant PAFAH1B3, FP-rhodamine probe, fluorescence polarization;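 active means inhibition above the screen-wide average of all tested compounds plus 3 SD, cut at about 25% in these data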;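 further: 0% = enzyme with DMSO only and 100% = wells lacking PAFAH1B3 protein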
HTRA1 inh: blocks human HTRA1 serine peptidase | recombinant HTRA1, FP-rhodamine activity-based probe, fluorescence polarization | inhibition, % at 5.96 µM | 0.5% of 340,000 active | AID 504803; in the data active means inhibition above about 36%;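 further: 0% = enzyme with DMSO and 100% = wells lacking enzyme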
Target sequence (Q92743 whole entry, looked up): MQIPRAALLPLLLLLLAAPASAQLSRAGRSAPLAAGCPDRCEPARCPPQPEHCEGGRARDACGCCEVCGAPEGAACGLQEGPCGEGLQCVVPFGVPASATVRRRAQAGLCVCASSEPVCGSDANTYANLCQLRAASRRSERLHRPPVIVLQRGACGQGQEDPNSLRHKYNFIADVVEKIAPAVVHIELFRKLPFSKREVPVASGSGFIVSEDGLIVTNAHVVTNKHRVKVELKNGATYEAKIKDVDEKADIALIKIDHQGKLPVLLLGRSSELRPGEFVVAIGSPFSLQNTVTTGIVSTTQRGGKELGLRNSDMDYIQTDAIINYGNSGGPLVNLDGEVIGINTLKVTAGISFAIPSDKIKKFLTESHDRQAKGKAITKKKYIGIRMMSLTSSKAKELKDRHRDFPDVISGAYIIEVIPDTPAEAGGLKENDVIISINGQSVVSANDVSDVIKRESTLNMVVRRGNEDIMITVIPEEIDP
mABHD4 FP: inhibitors of mouse ABHD4; 0.54% of 370,000 active; Q8VD66; purified mABHD4, FP-Rh probe fluorescence polarization; inhibition, % at 8.92 µM;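 active means inhibition exceeding the mean over every tested compound plus 3 SD, cut at about 30% in these data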;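 further: 0% = plate median of compound wells and 100% = S159A mutant with DMSO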
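Test system: mABHD4 protein; Read-out basis: % inhibition; Incubation: 45 min + 60 min at 25 °C; Repeats: single replicate; Technique: fluorescence polarization with parallel and perpendicular emission, 525/598 nm; Compound: 8.92 µM, single dose; Benchmarks: full inhibition S159A mutant plus DMSO, zero as sample-well median.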
ABHD4 confirm: ABHD4 (mouse) inhibition, FP confirmation; shares compounds with mABHD4 FP; purified mABHD4, FP-Rh probe fluorescence polarization; inhibition, % at 8.92 µM; 55% of 1,800 active; AID 720658;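 active means mean inhibition across replicates above the hit cutoff set in the primary screen, cut at about 30% in these data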;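 further: 0% = wild-type ABHD4 with DMSO and 100% = catalytically dead S159A mutant with DMSO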
* marks the source's active call; other numbers are inactive results; nt = no result given. Most compounds without a hit are left out; they make up all but 2.8% or so of the library.

SMILES	PAFAH1B2 inh	PAFAH2 inh	pPAFAH inh	PAFAH1B3 FP inh	HTRA1 inh	mABHD4 FP	ABHD4 confirm
O=C(Cc1ccccc1)NN=C1CCCC1	5.4	-2.1	nt	5.6	-4.7	7.6	nt
CCN(CC)c1ccc(C(=C2C=CC(=[N+](CC)CC)C=C2)c2ccccc2)cc1	3.2	11.4	nt	12.5	19.9	71.0*	102.7*
CCc1ccc2c(c1)/C(=C/C(=O)c1cccs1)C(=O)N2	4.9	0.0	7.1	2.1	-7.1	36.9*	56.4*
Oc1ccccc1N=Cc1sc2ccccc2c1Cl	3.8	5.0	11.0	3.8	6.1	32.4*	-5.9
O=S(=O)(Nc1cccc2ccccc12)c1cccs1	0.4	0.9	9.3	5.2	-0.5	3.8	nt
C=C(C)COc1ccc2c(C)c(CC(=O)N3C[C@H]4C[C@@H](C3)c3cccc(=O)n3C4)c(=O)oc2c1	4.3	4.8	4.7	4.4	2.8	0.7	nt
Cc1cc(=O)oc2cc(OCC(=O)Nc3ccccc3C(=O)O)ccc12	1.1	-11.2	3.9	10.6	1.2	35.2*	39.2*
Nc1cc2c(cc1[N+](=O)[O-])-c1ccccc1C2=NO	1.8	4.7	nt	3.5	9.3	49.4*	21.3
C=CCN1[C@H](Cc2ccccc2)COc2cccc(N3CCSCC3)c2S1(=O)=O	nt	nt	nt	nt	nt	-4.4	nt
CC(=O)Nc1ccc(Nc2c3c4c(cccc4n(C)c2=O)C(=O)c2ccccc2-3)cc1	14.1	14.0	32.6*	11.0	20.7	30.9*	33.4*
Cc1ccc(NC(=O)C(=O)Nc2ccc(C)cn2)nc1	2.5	0.6	-0.3	8.2	-2.1	2.2	nt
CCCCN1C[C@@H]2CSCCS(=O)(=O)N2C1=O	nt	nt	nt	nt	nt	-0.8	nt
COc1ccc(CSCCc2n[nH]c(=S)n2-c2ccccc2)cc1C	5.8	-8.2	6.3	3.6	-2.3	4.7	nt
C=CCOC(=O)N[C@H](c1cccc(OC)c1)[C@H](C)/C=C/CC(=O)OC	nt	nt	nt	nt	nt	-2.9	nt
OCCN(CCO)c1cc2c3ccccc3ccc2c2ccccc12	5.5	18.4	nt	11.0	2.0	30.3*	16.4
COc1cccc(S(=O)(=O)Nc2ccc3c(c2)OCCO3)c1	0.7	0.3	nt	13.0	3.0	-5.2	nt
Cc1ccc(CN2C(C(=O)NC3CCCC3)CSCCS2(=O)=O)cc1 (stereo unspecified)	nt	nt	nt	nt	nt	6.4	nt
O=C(COc1ccc2c(-c3ccccc3)cc(=O)oc2c1)NCC1CCC(C(=O)O)CC1 (stereo unspecified)	1.1	0.9	2.3	7.4	0.7	39.9*	42.3*
CN(C)CCNc1cccc2sc3ccc(O)cc3c(=O)c12	nt	nt	nt	nt	nt	30.9*	17.7
COc1cccc(C(=O)CC(=O)C(=O)Nc2cc(OC)ccc2OC)c1	11.2	-6.5	7.4	7.8	2.5	31.9*	7.8
CC(=O)N(/N=C1/C(=O)Nc2ccccc21)c1ccccc1	-2.0	1.5	5.8	6.9	10.6	-0.4	nt
Cc1ccc(C(=O)N/N=C\c2ccc(Br)o2)o1	4.2	2.7	-3.9	3.8	2.4	-4.3	nt
N#CC1=C(N)C(C#N)(C#N)[C@H](c2ccoc2)[C@H]2CN(Cc3ccccc3)CC=C12	11.3	12.4	18.9	10.4	33.4	31.5*	5.2
CC(Oc1ccc2c(-c3ccccc3)cc(=O)oc2c1)C(=O)NCC1CCC(C(=O)O)CC1 (stereo unspecified)	4.1	11.3	2.7	5.0	-1.7	48.7*	38.5*
CCN(CC)S(=O)(=O)c1ccc(N2CCOCC2)c(NC(=O)c2cccc3c(=O)c(C)c(-c4ccccc4)oc23)c1	-0.2	5.6	5.9	-2.1	-41.8	32.6*	37.5*
SMILES	PAFAH1B2 inh	PAFAH2 inh	pPAFAH inh	PAFAH1B3 FP inh	HTRA1 inh	mABHD4 FP	ABHD4 confirm
N/C(Cc1cccc2ccccc12)=N\OC(=O)c1ccccc1F	-1.2	-1.7	nt	4.6	0.7	47.7*	3.1
O=C1N[C@H](Cc2ccccc2)COC(=O)[C@H](Cc2ccc(F)cc2)CC/C=C/C[C@@H]1CC(=O)N(CCO)Cc1ccccc1	10.1	5.2	5.5	5.5	-42.4	-19.4	nt
C=CCN1[C@H](C)COc2cccc(N3CCSCC3)c2S1(=O)=O	nt	nt	nt	nt	nt	-1.9	nt
C/C(=N/NC(=O)CSc1nnc(SCc2ccc(C)cc2)s1)c1cccc(O)c1	nt	nt	nt	nt	nt	-14.9	nt
COc1ccc(C(=O)OCCCN(C)C2CN(Cc3cn(Cc4cccc(F)c4)nn3)S(=O)(=O)C2)cc1OC (stereo unspecified)	nt	nt	nt	nt	nt	-2.4	nt
Cc1cc(NCc2ccccn2)n2ncc(-c3ccccc3)c2n1	10.2	1.0	1.0	-0.1	12.0	45.2*	46.6*
Cc1cccc(Cc2c(C)nc3c(C(=O)N4CCN(Cc5ccc6c(c5)OCO6)CC4)cnn3c2C)c1	2.8	9.4	-2.1	-2.8	-7.4	36.2*	38.1*
COc1cc(CNc2ccc(N3CCOCC3)cc2)cc(Br)c1OC	1.0	5.2	9.9	6.4	28.3	12.7	nt
O=C(O)c1cc(N/N=C2/CC(c3ccccc3)Oc3ccccc32)ccc1Cl (stereo unspecified)	1.6	16.6	33.9*	7.4	4.3	32.0*	72.4*
O=C(NNc1nc2c(F)cccc2s1)c1cc(=O)c2ccccc2o1	8.6	0.0	15.7	13.9	21.7	38.5*	29.6*
CC(=O)c1ccc([C@H](O)[C@H](C)C(=O)N(C)c2ccccc2)cc1	nt	nt	nt	nt	nt	7.3	nt
CN(C)c1cccc(O)c1	4.5	-2.5	8.5	-4.2	16.2	51.1*	4.9
CN=C1S/C(=C/c2cc(C)n(-c3cc(C)ccc3OC)c2C)C(=O)N1C	nt	nt	nt	nt	nt	4.8	nt
COc1ccccc1N(C(C)=O)C1=C(Cl)C(=O)c2ccccc2C1=O	nt	nt	nt	nt	22.7	39.4*	46.5*
COc1ccccc1OCCNC(=O)c1ccc2c(c1)OCCO2	5.6	-2.3	18.9	8.2	2.3	30.7*	-2.1
Cc1ccc(/C=C2\SC(=S)N(C3CCS(=O)(=O)C3)C2=O)o1 (stereo unspecified)	-6.7	-5.6	11.2	6.5	14.0	34.3*	-6.5
CCN(CC)S(=O)(=O)c1ccc(N2CCOCC2)c(NC(=O)c2c3c(nc4ccccc24)CCC3)c1	-5.8	17.4	26.3*	-2.8	10.3	33.6*	30.4*
NS(=O)(=O)c1ccc(-c2ccc(/C=C3\SC(=S)N(C4CCS(=O)(=O)C4)C3=O)o2)cc1 (stereo unspecified)	4.8	5.0	24.8*	4.6	5.1	29.7*	-7.0
COc1ccc(-c2nnc(SCC(=O)N/N=C(\C)c3ccc(-c4ccccc4)cc3)n2-c2ccc(C)cc2)cc1	nt	nt	nt	nt	nt	-8.9	nt
N#Cc1c(-c2ccccc2)nc(N2CCOCC2)[nH]c1=O	3.4	-6.2	-0.3	-8.8	-1.5	5.9	nt
CCCc1cc(=O)[nH]c(SCC(=O)NC2CCCCC2)n1	8.2	2.7	-2.3	8.9	7.2	93.4*	-3.4
CCC[C@H]1[C@@H](N)CC[C@@]23CCCN2C(=O)CCC[C@@H]13	nt	nt	nt	nt	nt	4.5	nt
CC(C)(C)c1ccc(S(=O)(=O)NC(=O)C2(C)CCN2C(=O)Cc2ccc(-c3ccccc3)cc2)cc1 (stereo unspecified)	nt	nt	nt	nt	nt	44.6*	15.0
O=C(NCc1c(F)cccc1F)C1C2C=CC3(CN(Cc4ccccc4)C(=O)C13)O2 (stereo unspecified)	nt	nt	nt	nt	nt	0.6	nt
